Structures can show the parent of a compound that is named as a salt.
What was measured:
Mus musculus [1] = test: Maximum nonlethal drug dose administered intraperitoneally to non tumor bearing nude mice; type: functional
How it was run: (§1)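 Nontumor-bearing nude mice were dosed intraperitoneally once daily for 5 consecutive days. MTD is the maximum dose that could be given on this schedule without lethality. P values are reported.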

[2] = Percent PSA reduction after intraperitoneal injection of conjugate dose to nude mice bearing LNCaP tumor xenografts; type: functional, Mus musculus
How it was run: (§2)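 Nude mice bearing human prostate LNCaP (PSA-secreting) xenografts were given the conjugate intraperitoneally for 5 consecutive days and followed over six weeks. Serum PSA, tumor weight and body weight were measured at study end. Results are percent relative to vehicle-treated controls, with P values.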

T47D = test: In vitro concentration required to kill 50% of T47D human breast ductal carcinoma cell line; type: functional, cell-based
How it was run: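 T47D is a PSA-nonsecreting human breast ductal carcinoma line, used as a control for PSA-secreting LNCaP cells. Compounds were tested in cell culture. EC50 is the dose that kills 50% of the tumor cells.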

LNCaP [3] = test: In vitro concentration required to kill 50% of LNCaP human prostate cancer cell line; type: functional, cell-based
How it was run: (§3)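 Cell-kill assay in culture. LNCaP is a PSA-secreting human prostate cancer line. Colo320 is a PSA-nonsecreting human colorectal carcinoma line, used as the non-PSA control. EC50 is the compound dose that kills 50% of the tumor cells.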

COLO 320 = test: In vitro concentration required to kill 50% of COLO 320 human colorectal carcinoma cell line; type: functional, cell-based; how it was run: as §3
Mus musculus [4] = test: Intraperitoneal dose administered to non tumor bearing nude mice; type: functional; how it was run: as §1
LNCaP [5] = test: Percent tumor weight reduction after intraperitoneal injection of conjugate dose to nude mice bearing LNCaP tumor xenografts; type: functional, Mus musculus; how it was run: as §2
PSA = test: Time required for PSA to hydrolyze 50% compound at a molar ratio of 1:100; type: ADME; conditions: PSA (enzyme)
How it was run: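 Conjugate and purified human PSA were mixed at a 100:1 molar ratio (substrate:enzyme) in 50 mM Tris·HCl and 140 mM NaCl, pH 7.4. Samples were incubated at 37 °C for 0, 30, 60, 120, 180 or 240 min. T1/2 is the time to 50% cleavage.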

Row | Structure (SMILES) | MTD (Mus musculus [1]) [µM/kg] | Reduction [2] [%] | EC50 (T47D) [µM] | EC50 (LNCaP [3]) [µM] | EC50 (COLO 320) [µM] | Dose (Mus musculus [4]) [µM/kg] | Weight reduction (LNCaP [5]) [%] | half-life (PSA) [min]
1 | CC[C@]1(O)C[C@@H]2CN(CCc3c([nH]c4ccccc34)[C@@](C(=O)OC)(c3cc4c(cc3OC)N(C)C3C45CCN4CC=C[C@](CC)(C45)[C@@H](O)[C@]3(O)C(=O)OC)C2)C1 (some centres not stated) | 0.26 | 14 | 0.15 | 0.1 | 0.2 | 0.26 | 16 | –
2 | CC[C@]1(O)C[C@@H]2CN(CCc3c([nH]c4ccccc34)[C@@](C(=O)OC)(c3cc4c(cc3OC)N(C)C3C45CCN4CC=C[C@](CC)(C45)[C@@H](OC(=O)CN)[C@]3(O)C(=O)OC)C2)C1 (some centres not stated) | – | – | – | 0.3 | 1.8 | – | – | –
3 | CC[C@]1(O)C[C@@H]2CN(CCc3c([nH]c4ccccc34)[C@@](C(=O)OC)(c3cc4c(cc3OC)N(C)C3C45CCN4CC=C[C@](CC)(C45)[C@@H](OC(=O)[C@@H](N)CC(C)C)[C@]3(O)C(=O)OC)C2)C1 (some centres not stated) | – | – | – | 4 | 6 | – | – | –
4 | CC[C@]1(O)C[C@@H]2CN(CCc3c([nH]c4ccccc34)[C@@](C(=O)OC)(c3cc4c(cc3OC)N(C)C3C45CCN4CC=C[C@](CC)(C45)[C@@H](OC(=O)C4CCCN4)[C@]3(O)C(=O)OC)C2)C1.O=C(O)C(F)(F)F (some centres not stated) | 4.6 | 33 | 1.6 | 1 | 3 | 4.6 | 60 | –
5 | CC[C@]1(O)C[C@@H]2CN(CCc3c([nH]c4ccccc34)[C@@](C(=O)OC)(c3cc4c(cc3OC)N(C)C3C45CCN4CC=C[C@](CC)(C45)[C@@H](OC(=O)[C@H](CC(C)C)NC(=O)[C@H](CO)NC(=O)[C@H](CCC(N)=O)NC(=O)C(NC(=O)[C@H](CO)NC(=O)[C@H](CO)NC(=O)[C@H]4CC(O)CN4C(C)=O)C4CCCCC4)[C@]3(O)C(=O)OC)C2)C1.O=C(O)C(F)(F)F (some centres not stated) | – | – | – | 40 | 87 | – | – | 35
6 | CC[C@]1(O)C[C@@H]2CN(CCc3c([nH]c4ccccc34)[C@@](C(=O)OC)(c3cc4c(cc3OC)N(C)[C@H]3[C@@](O)(C(=O)OC)[C@H](OC(C)=O)[C@]5(CC)C=CCN6CC[C@]43[C@@H]65)C2)C1 [VINBLASTINE SULFATE] | – | – | – | 0.5 | – | – | – | –

Reference: ChEMBL document CHEMBL1135593, “Design and synthesis of a pro-drug of vinblastine targeted at treatment of prostate cancer with enhanced efficacy and reduced systemic toxicity” (J Med Chem, 2002)
